In ChEMBL document CHEMBL3232870, “Discovery of 3-(4-methanesulfonylphenoxy)-N-[1-(2-methoxy-ethoxymethyl)-1H-pyrazol-3-yl]-5-(3-methylpyridin-2-yl)-benzamide as a novel glucokinase activator (GKA) for the treatment of type 2 diabetes mellitus” (Bioorg Med Chem, 2014):

Target: T1, Hexokinase-4 (Homo sapiens) (UniProt P35557)
T1 sequence (whole entry): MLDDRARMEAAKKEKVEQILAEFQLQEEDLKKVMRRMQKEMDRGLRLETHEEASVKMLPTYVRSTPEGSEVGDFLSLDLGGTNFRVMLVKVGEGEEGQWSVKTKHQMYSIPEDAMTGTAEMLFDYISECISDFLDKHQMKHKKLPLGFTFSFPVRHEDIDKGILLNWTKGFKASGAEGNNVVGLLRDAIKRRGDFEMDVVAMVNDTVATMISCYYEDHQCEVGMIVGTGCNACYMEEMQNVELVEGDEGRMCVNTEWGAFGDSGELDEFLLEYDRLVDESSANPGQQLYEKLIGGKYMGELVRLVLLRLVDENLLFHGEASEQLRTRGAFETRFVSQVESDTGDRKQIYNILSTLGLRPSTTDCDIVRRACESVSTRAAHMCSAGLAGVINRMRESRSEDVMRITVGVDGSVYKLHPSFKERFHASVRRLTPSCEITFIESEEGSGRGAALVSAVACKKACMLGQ
Experiment: Activity of recombinant human pancreatic glucokinase assessed as glucose half-maximal saturation concentration
How it was run: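 Purified recombinant human pancreatic glucokinase coupled enzymatic assay, compounds in DMSO. Buffer: HEPES pH 7.4, KCl, MgCl2, DTT, ATP, NADP, G6PDH. Half-saturation glucose concentration S0.5 was reported. Values are means of three duplicate runs.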

Row | S50 [mM] | SMILES
1 | 2.27 | COCC(C)NCc1csc(NC(=O)c2cc(Oc3ccc(S(C)(=O)=O)cc3)cc(-c3ncccc3C)c2)n1 (centres undefined)
2 | 3.98 | Cc1cccnc1-c1cc(Oc2ccc(S(C)(=O)=O)cc2)cc(C(=O)Nc2nc(CNC(C)C)cs2)c1
3 | 4.35 | CCNC(=O)Cc1csc(NC(=O)c2cc(Oc3ccc(S(C)(=O)=O)cc3)cc(-c3ncccc3C)c2)n1
4 | 0.57 | COC(CNCc1csc(NC(=O)c2cc(Oc3ccc(S(C)(=O)=O)cc3)cc(-c3ncccc3C)c2)n1)OC
5 | 2.01 | Cc1cccnc1-c1cc(Oc2ccc(S(C)(=O)=O)cc2)cc(C(=O)Nc2nccs2)c1
6 | 2.21 | C#CCNCc1csc(NC(=O)c2cc(Oc3ccc(S(C)(=O)=O)cc3)cc(-c3ncccc3C)c2)n1
7 | 3.54 | Cc1cccnc1-c1cc(Oc2ccc(S(C)(=O)=O)cc2)cc(C(=O)Nc2ccn(CCN3CCOCC3)n2)c1
8 | 3.24 | Cc1cccnc1-c1cc(Oc2ccc(S(C)(=O)=O)cc2)cc(C(=O)Nc2nc(CN3CCOCC3)cs2)c1
9 | 4.56 | COCCN(C)Cc1csc(NC(=O)c2cc(Oc3ccc(S(C)(=O)=O)cc3)cc(-c3ncccc3C)c2)n1
10 | 5.43 | COCCN(CCOC)Cc1csc(NC(=O)c2cc(Oc3ccc(S(C)(=O)=O)cc3)cc(-c3ncccc3C)c2)n1
11 | 3.08 | Cc1cccnc1-c1cc(Oc2ccc(S(C)(=O)=O)cc2)cc(C(=O)Nc2nc(CN3CCNCC3)cs2)c1
12 | 1.95 | Cc1cccnc1-c1cc(Oc2ccc(S(C)(=O)=O)cc2)cc(C(=O)Nc2ncc(F)s2)c1
13 | 1.78 | Cc1cccnc1-c1cc(Oc2ccc(S(C)(=O)=O)cc2)cc(C(=O)Nc2nc(CC(=O)NC3CC3)cs2)c1
14 | 4.51 | CCCNCc1csc(NC(=O)c2cc(Oc3ccc(S(C)(=O)=O)cc3)cc(-c3ncccc3C)c2)n1
15 | 5.79 | CCN(CC)Cc1csc(NC(=O)c2cc(Oc3ccc(S(C)(=O)=O)cc3)cc(-c3ncccc3C)c2)n1
16 | 3.44 | Cc1cccnc1-c1cc(Oc2ccc(S(C)(=O)=O)cc2)cc(C(=O)Nc2nc(CN3CCN(C)CC3)cs2)c1
17 | 3.89 | Cc1cccnc1-c1cc(Oc2ccc(S(C)(=O)=O)cc2)cc(C(=O)Nc2ccn(C)n2)c1
18 | 2.33 | COCCOCn1ccc(NC(=O)c2cc(Oc3ccc(S(C)(=O)=O)cc3)cc(-c3ncccc3C)c2)n1

Tested on: Mus musculus
Experiment: Antidiabetic activity in po dosed C57BL/J6 mouse assessed as reduction of glucose AUC preincubated for 30 mins followed by glucose challenge measured after 30 to 180 mins by oral glucose tolerance test

Row | SMILES | Activity
19 | COCCOCn1ccc(NC(=O)c2cc(Oc3ccc(S(C)(=O)=O)cc3)cc(-c3ncccc3C)c2)n1 | Dose-dependent effect
